According to ChEMBL document CHEMBL1153954, “Promiscuous aggregate-based inhibitors promote enzyme unfolding” (J Med Chem, 2009):

Key:
AmpC (Escherichia coli) [1] = target: AmpC (Escherichia coli) (UniProt Q83TT7); test: Aggregation based inhibition of Escherichia coli AmpC assessed as increase in deuteration of AmpC peptide fragment spanning 132-146 amino acid sequence after 1 hr by hydrogen-deuterium exchange mass spectrometry relative to control
Summary of the method: (§1)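 AmpC β-lactamase diluted from a 215 μM stock (50 mM KPi, pH 7.0) into deuterated 50 mM MOPS in D2O, pH 7.0. Final enzyme was 0.16 μM with 100 μM aggregator (0.5% DMSO) or 16 μM without. Aggregate samples were centrifuged 16000g for 5 min and the pellet kept. Triton X-100 was added to release enzyme. Samples were quenched with ice-cold 0.1% TFA pH 2.5, digested on immobilized pepsin 5 min on ice, then analysed by chilled fast-gradient LC-MS. Deuterium uptake is centroid mass shift versus the undeuterated control, not corrected for back exchange. Ratio is inhibited over uninhibited, from three replicates.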

AmpC (Escherichia coli) [2] = target: AmpC (Escherichia coli) (UniProt Q83TT7); test: Aggregation based inhibition of Escherichia coli AmpC assessed as increase in deuteration of AmpC peptide fragment spanning 109-128 amino acid sequence after 1 hr by hydrogen-deuterium exchange mass spectrometry relative to control; summary of the method: as §1
AmpC (Escherichia coli) [3] = target: AmpC (Escherichia coli) (UniProt Q83TT7); test: (§2) Aggregation based inhibition of Escherichia coli AmpC assessed as solvent accessibility of AmpC peptide fragment spanning 243-250 amino acid sequence by measuring ratio of side chain surface area to random coil values per amino acid reside by hydrogen-deuterium exchange mass spectrometry relative to control; set-up: scale not given: the % may be the effect or the level left
Summary of the method: (§3)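 Side-chain solvent accessibility per peptide was calculated from the structure with a 1.4 Å probe radius and default atomic radii and solvation parameters. Each value is the average over residues of the side-chain surface area relative to its random-coil value. Above 50% is exposed; below 20% is buried.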

AmpC (Escherichia coli) [4] = target: AmpC (Escherichia coli) (UniProt Q83TT7); test: Aggregation based inhibition of Escherichia coli AmpC assessed as increase in deuteration of AmpC peptide fragment spanning 336-350 amino acid sequence after 8 hrs by hydrogen-deuterium exchange mass spectrometry relative to control; summary of the method: as §1
AmpC (Escherichia coli) [5] = target: AmpC (Escherichia coli) (UniProt Q83TT7); test: Aggregation based inhibition of Escherichia coli AmpC assessed as increase in deuteration of AmpC peptide fragment spanning 132-146 amino acid sequence after 10 mins by hydrogen-deuterium exchange mass spectrometry relative to control; summary of the method: as §1
AmpC (Escherichia coli) [6] = target: AmpC (Escherichia coli) (UniProt Q83TT7); test: Aggregation based inhibition of Escherichia coli AmpC assessed as increase in deuteration of AmpC peptide fragment spanning 291-322 amino acid sequence after 10 mins by hydrogen-deuterium exchange mass spectrometry relative to control; summary of the method: as §1
AmpC (Escherichia coli) [7] = target: AmpC (Escherichia coli) (UniProt Q83TT7); test: Aggregation based inhibition of Escherichia coli AmpC assessed as increase in deuteration of AmpC peptide fragment spanning 42-56 amino acid sequence after 1 hr by hydrogen-deuterium exchange mass spectrometry relative to control; summary of the method: as §1
AmpC (Escherichia coli) [8] = target: AmpC (Escherichia coli) (UniProt Q83TT7); test: Aggregation based inhibition of Escherichia coli AmpC assessed as increase in deuteration of AmpC peptide fragment spanning 8-18 amino acid sequence after 1 hr by hydrogen-deuterium exchange mass spectrometry relative to control; summary of the method: as §1
AmpC (Escherichia coli) [9] = target: AmpC (Escherichia coli) (UniProt Q83TT7); test: Aggregation based inhibition of Escherichia coli AmpC assessed as increase in deuteration of AmpC peptide fragment spanning 336-350 amino acid sequence after 10 mins by hydrogen-deuterium exchange mass spectrometry relative to control; summary of the method: as §1
AmpC (Escherichia coli) [10] = target: AmpC (Escherichia coli) (UniProt Q83TT7); test: Aggregation based inhibition of Escherichia coli AmpC assessed as increase in deuteration of AmpC peptide fragment spanning 243-250 amino acid sequence after 10 mins by hydrogen-deuterium exchange mass spectrometry relative to control; summary of the method: as §1
AmpC (Escherichia coli) [11] = target: AmpC (Escherichia coli) (UniProt Q83TT7); test: as §2, with “323-332” for “243-250”; set-up: scale not given: the % may be the effect or the level left; summary of the method: as §3
AmpC (Escherichia coli) [12] = target: AmpC (Escherichia coli) (UniProt Q83TT7); test: as §2, with “8-18” for “243-250”; set-up: scale not given: the % may be the effect or the level left; summary of the method: as §3
AmpC (Escherichia coli) [13] = target: AmpC (Escherichia coli) (UniProt Q83TT7); test: as §2, with “132-146” for “243-250”; set-up: scale not given: the % may be the effect or the level left; summary of the method: as §3
AmpC (Escherichia coli) [14] = target: AmpC (Escherichia coli) (UniProt Q83TT7); test: Aggregation based inhibition of Escherichia coli AmpC assessed as increase in deuteration of AmpC peptide fragment spanning 271-289 amino acid sequence after 10 mins by hydrogen-deuterium exchange mass spectrometry relative to control; summary of the method: as §1
AmpC (Escherichia coli) [15] = target: AmpC (Escherichia coli) (UniProt Q83TT7); test: Aggregation based inhibition of Escherichia coli AmpC assessed as increase in deuteration of AmpC peptide fragment spanning 291-322 amino acid sequence after 1 hr by hydrogen-deuterium exchange mass spectrometry relative to control; summary of the method: as §1
AmpC (Escherichia coli) [16] = target: AmpC (Escherichia coli) (UniProt Q83TT7); test: Aggregation based inhibition of Escherichia coli AmpC assessed as increase in deuteration of AmpC peptide fragment spanning 42-56 amino acid sequence after 10 mins by hydrogen-deuterium exchange mass spectrometry relative to control; summary of the method: as §1
AmpC (Escherichia coli) [17] = target: AmpC (Escherichia coli) (UniProt Q83TT7); test: Aggregation based inhibition of Escherichia coli AmpC assessed as increase in deuteration of AmpC peptide fragment spanning 271-289 amino acid sequence after 1 hr by hydrogen-deuterium exchange mass spectrometry relative to control; summary of the method: as §1
AmpC (Escherichia coli) [18] = target: AmpC (Escherichia coli) (UniProt Q83TT7); test: Aggregation based inhibition of Escherichia coli AmpC assessed as increase in deuteration of AmpC peptide fragment spanning 323-332 amino acid sequence after 8 hrs by hydrogen-deuterium exchange mass spectrometry relative to control; summary of the method: as §1
AmpC (Escherichia coli) [19] = target: AmpC (Escherichia coli) (UniProt Q83TT7); test: Aggregation based inhibition of Escherichia coli AmpC assessed as increase in deuteration of AmpC peptide fragment spanning 105-128 amino acid sequence after 1 hr by hydrogen-deuterium exchange mass spectrometry relative to control; summary of the method: as §1
AmpC (Escherichia coli) [20] = target: AmpC (Escherichia coli) (UniProt Q83TT7); test: Aggregation based inhibition of Escherichia coli AmpC assessed as increase in deuteration of AmpC peptide fragment spanning 105-128 amino acid sequence after 10 mins by hydrogen-deuterium exchange mass spectrometry relative to control; summary of the method: as §1

Chain of AmpC (Escherichia coli) (Q83TT7 as listed by the source): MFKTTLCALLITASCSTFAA

CC(=O)c1c(O)c(C)c(O)c(Cc2c(O)c3c(c(C(=O)/C=C/c4ccccc4)c2O)OC(C)(C)C=C3)c1O
fold change (FC) (AmpC (Escherichia coli) [1]): 4.2 | fold change (FC) (AmpC (Escherichia coli) [2]): 2.5 | Activity (AmpC (Escherichia coli) [3]): 20.7% | fold change (FC) (AmpC (Escherichia coli) [4]): 2 | fold change (FC) (AmpC (Escherichia coli) [5]): 2.6 | fold change (FC) (AmpC (Escherichia coli) [6]): 1.6 | fold change (FC) (AmpC (Escherichia coli) [7]): 2.7 | fold change (FC) (AmpC (Escherichia coli) [8]): 2.3 | fold change (FC) (AmpC (Escherichia coli) [9]): 1.7 | fold change (FC) (AmpC (Escherichia coli) [10]): 1.2 | Activity (AmpC (Escherichia coli) [11]): 11.8% | Activity (AmpC (Escherichia coli) [12]): 35.7% | Activity (AmpC (Escherichia coli) [13]): 34.8% | fold change (FC) (AmpC (Escherichia coli) [14]): 1.4 | fold change (FC) (AmpC (Escherichia coli) [15]): 2.5 | fold change (FC) (AmpC (Escherichia coli) [16]): 1.9 | fold change (FC) (AmpC (Escherichia coli) [17]): 2.6 | fold change (FC) (AmpC (Escherichia coli) [18]): 2.7 | fold change (FC) (AmpC (Escherichia coli) [19]): 2.6 | fold change (FC) (AmpC (Escherichia coli) [20]): 1.6
